Experimental data reported in ChEMBL document CHEMBL1152398, “Labdane diterpenoid glycosides from Alpinia densespicata and their nitric oxide inhibitory activities in macrophages” (J Nat Prod, 2009).
Active and inactive are the calls of the source. No cut-off for these calls is given here.

Columns and labels:
[1] = system: RAW264.7; assay: Antiinflammatory activity in mouse RAW264.7 cells assessed as inhibition of LPS-induced nitric oxide production after 24 hrs by Griess reagent assay; assay type: functional, cell-based; details: RAW264.7, 24 h
Procedure, shortened: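 RAW264.7 murine macrophages grown in DMEM with 10% heat-inactivated FBS at 37 °C, 5% CO2. After 24 h, medium renewed; compounds added at 0, 1, 5, 10 or 20 µg/mL with LPS 1 µg/mL, then 24 h incubation. Supernatant nitrite measured with Griess reagent, absorbance 540 nm. Results given as percent of untreated control. Mean ± SD of three experiments, each in triplicate.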

[2] = system: HeLa; assay: Cytotoxicity against human HeLa cells at 20 uM by modified MTT assay; assay type: functional, cell-based
[3] = system: KB; assay: Cytotoxicity against human KB cells at 20 uM by modified MTT assay; assay type: functional, cell-based
[4] = system: Daoy; assay: Cytotoxicity against human DaOY cells at 20 uM by modified MTT assay; assay type: functional, cell-based
[5] = system: WiDr; assay: Cytotoxicity against human WiDr cells at 20 uM by modified MTT assay; assay type: functional, cell-based
[6] = system: Radical scavenging activity; assay: Antioxidant activity assessed as DPPH radical scavenging activity after 30 mins by ELISA; assay type: functional
Procedure, shortened: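 Sample (200-3.125 µg/mL) or quercetin (25-3.125 µg/mL), 120 µL, mixed with 30 µL of 0.75 mM DPPH in methanol. Shaken in the dark at room temperature for 30 min, then absorbance read at 517 nm. Methanol in place of sample served as negative control. ED50 is the concentration giving 50% reduction of DPPH radicals.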

[7] = Cytotoxicity against mouse RAW264.7 cells assessed as cell viability by modified MTT assay; assay type: cell-based; set-up: concentration or dose not given beside the values; details: read-out: Activity
Procedure, shortened: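 RAW264.7 cells after the same LPS (1 µg/mL) and compound (0-20 µg/mL) 24 h exposure used for NO measurement. MTT (5 mg/mL stock in PBS, 10 µL per 100 µL culture) added for 4 h at 37 °C. Formazan dissolved in DMSO and read at 550 nm. Untreated cells taken as 100% viability.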

Q: With `C[C@@H]1O[C@@H](O[C@H]2[C@H](Oc3c(-c4ccc(O)c(O)c4)oc4cc(O)cc(O)c4c3=O)O[C@@H](C)[C@H](O)[C@H]2O)[C@H](O)[C@H](O)[C@H]1O` as the compound, how does the IC50 [1] read?
A: The IC50 was 32.9 µM.

Q: And the Activity [2]?
A: Its Activity is “inactive”.

Q: What about the Activity [3] of the same compound?
A: Its Activity is “inactive”.

Q: What about the Activity [4] of the same compound?
A: Its Activity is “inactive”.

Q: What about the Activity [5] of the same compound?
A: The Activity was “inactive”.

Q: What about the ED50 [6] of the same compound?
A: Its ED50 is 16.6 µM.

Q: And the viability [7]?
A: Its viability is greater than 80%.

Q: For `C[C@@H]1O[C@@H](O[C@H]2C(Oc3c(-c4ccc(O)cc4)oc4cc(O)cc(O)c4c3=O)O[C@@H](C)[C@H](O)[C@H]2O)[C@H](O)[C@H](O)[C@H]1O` (stereo partly specified), which IC50 [1] is on record?
A: Its IC50 is 40.1 µM.

Q: What about the Activity [2] of the same compound?
A: Its Activity is “inactive”.

Q: What about the Activity [3] of the same compound?
A: The Activity was “inactive”.

Q: And the Activity [4]?
A: Its Activity is “inactive”.

Q: What about the Activity [5] of the same compound?
A: The Activity was “inactive”.

Q: And the viability [7]?
A: Its viability is greater than 80%.

Q: With `O=c1c(O)c(-c2ccc(O)cc2O)oc2cc(O[C@@H]3O[C@H](CO)[C@@H](O)[C@H](O)[C@H]3O)cc(O)c12` as the compound, how does the IC50 [1] read?
A: Its IC50 is 39.1 µM.

Q: And the Activity [2]?
A: The Activity was “inactive”.

Q: And the Activity [3]?
A: Its Activity is “inactive”.

Q: What about the Activity [4] of the same compound?
A: The Activity was “inactive”.

Q: What about the Activity [5] of the same compound?
A: Its Activity is “inactive”.

Q: What about the ED50 [6] of the same compound?
A: Its ED50 is 22.2 µM.

Q: What about the viability [7] of the same compound?
A: The viability was greater than 80%.

Q: For `CC1(C)[C@@H](O)CC[C@]2(C)C3=C(CC[C@@H]12)CO[C@H](C1=CCOC1=O)C3`, which IC50 [1] is on record?
A: Its IC50 is 12.2 µM.

Q: What about the Activity [2] of the same compound?
A: Its Activity is “inactive”.

Q: What about the Activity [3] of the same compound?
A: Its Activity is “inactive”.

Q: What about the Activity [4] of the same compound?
A: Its Activity is “inactive”.

Q: What about the Activity [5] of the same compound?
A: Its Activity is “inactive”.

Q: What about the viability [7] of the same compound?
A: The viability was greater than 80%.

Q: For `C[C@@H]1O[C@@H](O[C@H]2[C@H](O[C@H]3CC[C@]4(C)C5=C(CC[C@H]4C3(C)C)CO[C@H](C3=CCOC3=O)C5)O[C@H](CO)[C@@H](O)[C@@H]2O)[C@H](O)[C@H](O)[C@H]1O` [ALPINDENOSIDE A], which IC50 [1] is on record?
A: Its IC50 is 34.2 µM.

Q: What about the Activity [2] of the same compound?
A: The Activity was “inactive”.

Q: What about the Activity [3] of the same compound?
A: Its Activity is “inactive”.

Q: And the Activity [4]?
A: Its Activity is “inactive”.

Q: What about the Activity [5] of the same compound?
A: The Activity was “inactive”.

Q: And the ED50 [6]?
A: The ED50 was greater than 200 µg/mL.

Q: What about the viability [7] of the same compound?
A: The viability was greater than 80%.

Q: Which IC50 [1] does the source give for `C[C@@H]1O[C@@H](O[C@H]2[C@H](O[C@H]3CC[C@]4(C)C5=C(CC[C@H]4C3(C)C)CO[C@@H](C3=CCOC3=O)C5)O[C@H](CO)[C@@H](O)[C@@H]2O)[C@H](O)[C@H](O)[C@H]1O` [ALPINDENOSIDE B] here?
A: Its IC50 is 49.3 µM.

Q: And the Activity [2]?
A: Its Activity is “inactive”.

Q: And the Activity [3]?
A: Its Activity is “inactive”.

Q: And the Activity [4]?
A: The Activity was “inactive”.

Q: And the Activity [5]?
A: Its Activity is “inactive”.

Q: What about the ED50 [6] of the same compound?
A: Its ED50 is greater than 200 µg/mL.

Q: What about the viability [7] of the same compound?
A: Its viability is greater than 80%.

Q: For `C[C@@H]1O[C@@H](O[C@H]2[C@H](O[C@H]3CC[C@]4(C)[C@@H]5C[C@H](C6=CCOC6=O)OC(O)[C@@H]5CC[C@H]4C3(C)C)O[C@H](CO)[C@@H](O)[C@@H]2O)[C@H](O)[C@H](O)[C@H]1O` (stereo partly specified) [ALPINDENOSIDE C], which IC50 [1] is on record?
A: The IC50 was 38 µM.

Q: What about the Activity [2] of the same compound?
A: Its Activity is “inactive”.

Q: And the Activity [3]?
A: Its Activity is “inactive”.

Q: And the Activity [4]?
A: Its Activity is “inactive”.

Q: What about the Activity [5] of the same compound?
A: Its Activity is “inactive”.

Q: And the ED50 [6]?
A: The ED50 was greater than 200 µg/mL.

Q: And the viability [7]?
A: The viability was greater than 80%.

Q: With `CC(=O)OC[C@H]1O[C@@H](O[C@H]2CC[C@]3(C)[C@H]4C[C@H](C5=CCOC5=O)OC(O)[C@@H]4CC[C@H]3C2(C)C)[C@H](O[C@@H]2O[C@@H](C)[C@H](O)[C@@H](O)[C@H]2O)[C@@H](O)[C@@H]1O` (stereo partly specified) [ALPINDENOSIDE D] as the compound, how does the IC50 [1] read?
A: The IC50 was 30 µM.

Q: What about the Activity [2] of the same compound?
A: Its Activity is “inactive”.

Q: And the Activity [3]?
A: The Activity was “inactive”.

Q: And the Activity [4]?
A: Its Activity is “inactive”.

Q: What about the Activity [5] of the same compound?
A: The Activity was “inactive”.

Q: What about the ED50 [6] of the same compound?
A: Its ED50 is greater than 200 µg/mL.

Q: And the viability [7]?
A: Its viability is greater than 80%.

Q: Which IC50 [1] does the source give for `CC1(C)[C@@H](O)CC[C@]2(C)C3=C(CC[C@@H]12)CO[C@@H](C1=CCOC1=O)C3` [AULACOCARPINOLIDE] here?
A: The IC50 was 44.6 µM.

Q: What about the Activity [2] of the same compound?
A: The Activity was “inactive”.

Q: What about the Activity [3] of the same compound?
A: Its Activity is “inactive”.

Q: And the Activity [4]?
A: Its Activity is “inactive”.

Q: And the Activity [5]?
A: Its Activity is “inactive”.

Q: And the viability [7]?
A: The viability was greater than 80%.

Q: Which results are given for `C=C(CO)[C@H]1C[C@@H]2[C@@H](CC[C@H]3C(C)(C)[C@@H](O[C@@H]4O[C@H](CO)[C@@H](O)[C@H](O)[C@H]4O[C@@H]4O[C@@H](C)[C@H](O)[C@@H](O)[C@H]4O)CC[C@]23C)[C@H]1O` [NORALPINDENOSIDE A]?
A: IC50 [1]: 31.8 µM; Activity [2]: inactive; Activity [3]: inactive; Activity [4]: inactive; Activity [5]: inactive; ED50 [6]: > 200 µg/mL; viability [7]: > 80%

Q: What does the source list for `C=C(C)[C@H]1C[C@@H]2[C@@H](CC[C@H]3C(C)(C)[C@@H](O[C@@H]4O[C@H](CO)[C@@H](O)[C@H](O)[C@H]4O[C@@H]4O[C@@H](C)[C@H](O)[C@@H](O)[C@H]4O)CC[C@]23C)[C@H]1O` [NORALPINDENOSIDE B]?
A: IC50 [1]: 44.3 µM; Activity [2]: inactive; Activity [3]: inactive; Activity [4]: inactive; Activity [5]: inactive; ED50 [6]: > 200 µg/mL; viability [7]: > 80%

Q: Which results are given for `O=c1c(O)c(-c2ccc(O)c(O)c2)oc2cc(O)cc(O)c12` [QUERCETIN]?
A: IC50 [1]: 9.6 µM; ED50 [6]: 18 µM
